Rows were chosen to be rich in hits. Some 2.3% of all compounds tested hit in one or more screens of this group.
TRPC4 act = TRPC4 (mouse) channel activation; B-score at 10 µM; actives 0.49% (n = 310,000); HEK293 TRPC4beta/mu-opioid, Fluo4 calcium fluorescence; stronger effect = higher value; AID 2237; Q9QUQ5;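 active = B-score above 5 SD of library B-scores, and initial fluorescence ratio not above library mean plus 5 SD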;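 also: positive B-score marks a calcium rise read as TRPC4 activation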
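System: HEK293 cells stably co-expressing mouse TRPC4beta and mu-opioid receptor; Schedule: Fluo4 dye loading 45 min at room temperature, 110 s recording; Detection: Fluo4 fluorescence, kinetic; Evaluation: B-scored integrated calcium fluorescence ratio; Controls: buffer (low) and maximal DAMGO (high).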
TRPC4 PAM = allosteric potentiators of mouse TRPC4 channel. actives 0.42% (n = 310,000). HEK293 TRPC4beta/mu-opioid, DAMGO EC20, Fluo-4 Ca2+ flux; stronger effect = higher value. B-score at 10 µM;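 active = B-score of calcium response area above 5 SD of library B-scores, with initial fluorescence ratio within 5 SD of library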;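 also: B-score of integrated fluorescence ratio over time as area under calcium response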
TRPC4 block = inhibitors of mouse TRPC4 channel | Q9QUQ5 | HEK293 TRPC4beta/mu-opioid, DAMGO-evoked Fluo4 calcium flux; stronger effect = lower value | B-score at 10 µM | actives 0.39% (n = 300,000);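 active = B-score over 3 SD under the library average, no early fluorescence shift, positive overall ratio signal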
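System: stable TRPC4beta/mu-opioid receptor HEK293 cells; Dosing: single-point compound dosing; Measured by: Fluo4 Ca2+ flux fluorescence; Read-out basis: per-well B score of integrated baseline-normalized Fluo4 ratio.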
TRPC6 inh = blocks the mouse TRPC6 cation channel. B-score at 10 µM. actives 1.1% (n = 310,000). AID 2553. HEK293-TRPC6, membrane potential dye, ACh-evoked depolarization; stronger effect = lower value;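 active = B-score under library mean minus 3 SD, initial fluorescence not abnormally high, positive integrated signal ratio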;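 also: B-score derived from integrated fluorescence ratio over the kinetic read; more negative B-score means stronger inhibition of depolarization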
TRPC6 act = activators of mouse TRPC6 channel | actives 0.13% (n = 310,000) | HEK293-TRPC6 membrane potential dye fluorescence; stronger effect = higher value | B-score at 10 µM | Q61143;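 active = B-score of the integrated fluorescence ratio above library mean plus 3 SD, and starting fluorescence ratio within library mean plus 5 SD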;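 also: higher score means more depolarization so channel activation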
* hit, by the source's call; i = inactive.

SMILES	TRPC4 act	TRPC4 PAM	TRPC4 block	TRPC6 inh	TRPC6 act
CC1(C)CC(N(CCc2ccccc2)Cc2ccccc2)CCO1 (centres undefined)	i	i	-6*	i	i
CCc1n[nH]c(CCN)n1	155*	i	i	i	i
CCOC(=O)C1(c2ccccc2)CCN(CCC(=O)Nc2ccccc2OC)CC1	50*	i	i	i	i
COc1cccc(CNCCc2c[nH]c3ccccc23)c1	i	i	i	i	i
CCOc1cc2c(cc1OCC)-n1cccc1C(c1ccc(C(C)C)cc1)NC2 (centres undefined)	i	i	i	i	i
c1ccc2oc(N3CCNCC3)nc2c1	72*	44*	i	i	i
COC(=O)C1=C(c2cccc(OC)c2OC)C[C@@H]2CC[C@H]1N2C(=O)NC(C)C	i	i	i	i	i
CN1CC(C(=O)c2ccc(Cl)cc2)C(c2ccc(Cl)cc2Cl)C1 (centres undefined)	i	i	i	i	i
CCC(C)n1c(O)c(C=Nc2cccc(C(F)(F)F)c2)c(=O)[nH]c1=S (centres undefined)	i	i	i	i	i
C=CCn1c(O)c(C(CC)=NCC2CCCO2)c(=O)[nH]c1=O (centres undefined)	i	i	i	i	i
CN1CCCN(C(=O)COc2ccc(F)cc2F)CC1	i	i	i	i	i
CN1CC(C(=O)c2ccc([N+](=O)[O-])cc2)C(c2ccc(Cl)cc2)C1 (centres undefined)	i	13*	i	i	i
CSc1ccc(C(=O)C(C)(C)N2CCOCC2)cc1	i	i	i	i	i
COc1ccc(O)c(CN2CCCC(C(=O)c3sccc3C)C2)c1 (centres undefined)	i	i	-7*	i	i
Nc1ccccc1-[n+]1c(-c2ccccc2)cc(-c2ccccc2)cc1-c1ccccc1	i	25*	i	i	i
COC(=O)C1=CCCN(C)C1	99*	i	i	i	i
CCCN1CCC[C@@H]2Cc3nc(N)ncc3C[C@H]21	i	11*	i	i	i
O=C(CCCc1ccccc1)NCCc1cnc[nH]1	143*	i	i	i	i
O=c1ccc2cc(O[C@@H]3O[C@@H](CO)[C@H](O)[C@@H](O)[C@@H]3O)c(O)cc2o1	i	i	i	i	i
COc1ccc(CNCCc2c[nH]c3ccccc23)c(OC)c1C	182*	i	i	i	i
CCc1ccc(OCCCN=C(C)c2c(O)n(C)c(=O)n(C)c2=O)cc1	i	16*	i	i	i
CN(C)C(CNC(=O)Cc1c(Cl)cccc1Cl)c1ccccc1 (centres undefined)	219*	i	i	i	i
COc1ccc(NP(=O)(Nc2ccc(OC)cc2)Oc2ccccc2)cc1	i	12*	i	i	i
Nc1cc(N2CCNCC2)ccc1[N+](=O)[O-]	77*	26*	i	i	i
O=[N+]([O-])c1ccc(N2CCNCC2)cc1N1CCCCCC1	i	18*	i	i	i
SMILES	TRPC4 act	TRPC4 PAM	TRPC4 block	TRPC6 inh	TRPC6 act
Fc1ccc(C2NCCc3[nH]cnc32)cc1 (centres undefined)	60*	i	i	i	i
COc1cc(N2C(=O)CC(=O)NC2=O)cc(OC)c1OC	i	i	i	i	i
COc1ccc(OC)c(NC(=O)N2C[C@H]3C[C@@H](C2)c2cccc(=O)n2C3)c1	i	i	i	i	i
c1cncc(CNC2CCCC2)c1	i	i	i	i	i
Cc1ccc(Cl)cc1N1CCN(CCN)CC1	155*	i	i	i	i
CCC(=NC1CCN(Cc2ccccc2)CC1)c1c(O)[nH]c(=O)[nH]c1=O	i	10*	i	i	i
CN1CCc2nc(N)c(C#N)c(-c3ccccc3)c2C1	i	i	i	i	i
CCOc1ccc(-n2c(-c3ccoc3)nc3ccccc3c2=O)cc1	i	i	i	i	i
C#CCNc1ccncc1S(=O)(=O)NC(=O)NC(C)C	i	i	i	i	i
N=C1c2ccccc2CN1c1ccc(F)c([N+](=O)[O-])c1	i	i	i	i	i

Screening results deposited in PubChem BioAssay by Johns Hopkins Ion Channel Center.
